In ChEMBL document CHEMBL1938250, “The discovery of non-benzimidazole and brain-penetrant prolylcarboxypeptidase inhibitors” (Bioorg Med Chem Lett, 2012):

Assays:
[1] = molecular target: T1, Lysosomal Pro-X carboxypeptidase (Mus musculus, UniProt Q7TMR0); assay: Inhibition of recombinant mouse PrCP using Mca-Ala-Pro-Lys(Dnp)-OH as substrate measured for 30 mins by continuous fluorometric assay
T1 sequence (Q7TMR0 whole entry): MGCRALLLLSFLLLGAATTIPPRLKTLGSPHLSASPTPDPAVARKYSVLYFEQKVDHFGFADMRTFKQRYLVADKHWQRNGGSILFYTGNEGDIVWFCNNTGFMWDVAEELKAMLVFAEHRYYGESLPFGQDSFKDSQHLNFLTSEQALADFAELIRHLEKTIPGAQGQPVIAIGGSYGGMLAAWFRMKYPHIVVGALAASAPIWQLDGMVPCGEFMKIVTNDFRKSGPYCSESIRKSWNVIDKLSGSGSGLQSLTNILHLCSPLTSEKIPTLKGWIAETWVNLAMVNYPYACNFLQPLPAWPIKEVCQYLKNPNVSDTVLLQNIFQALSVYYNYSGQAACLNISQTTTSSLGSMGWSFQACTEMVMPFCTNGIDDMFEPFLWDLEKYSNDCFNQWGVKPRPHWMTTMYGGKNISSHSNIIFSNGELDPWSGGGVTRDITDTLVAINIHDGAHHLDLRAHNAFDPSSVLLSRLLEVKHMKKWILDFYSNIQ

[2] = molecular target: T1, Lysosomal Pro-X carboxypeptidase; assay: Inhibition of PrCP-mediated conversion of Ang3 to Ang(2-7) in mouse plasma
Procedure, shortened: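 Whole mouse plasma was pretreated with protease inhibitors to block non-PrCP conversion of angiotensin III. Inhibitor was then added, and the rate of conversion of AngIII to Ang(2–7) was compared with a vehicle-treated control.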

[3] = Half life in mouse at 1 mg/kg, iv and 2 mg/kg, po by LC-MS/MS analysis; assay type: ADME, organism-based; settings: in vivo
Procedure, shortened: (§1)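 Mice received 1 mg/kg IV (n = 2) or 2 mg/kg PO (n = 3). The formulation was 1 mg/mL in ethanol–PEG–water (20:40:40). Blood was deproteinized with acetonitrile and drug levels were measured by LC/MS/MS. Outputs were clearance, Vd, half-life, %F and dose-normalized oral AUC.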

[4] = Volume of distribution in mouse at 1 mg/kg, iv and 2 mg/kg, po by LC-MS/MS analysis; assay type: ADME, organism-based; settings: in vivo
Procedure, shortened: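 Mouse PK with the compound formulated at 1 mg/mL in ethanol–PEG–water (20:40:40). Given IV at 1 mg/kg (n = 2) and PO at 2 mg/kg (n = 3). Blood concentrations were measured by LC/MS/MS after protein precipitation with acetonitrile. Volume of distribution is reported in L/kg.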

Mus musculus = assay: Normalized AUC in mouse at 2 mg/kg, po by LC-MS/MS analysis; assay type: ADME, organism-based; parameters: dose 2 mg/kg, route oral; settings: in vivo; procedure, shortened: as §1
[5] = Clearance in mouse at 1 mg/kg, iv and 2 mg/kg, po by LC-MS/MS analysis; assay type: ADME, organism-based; settings: in vivo; procedure, shortened: as §1
[6] = Oral bioavailability in mouse at 2 mg/kg by LC-MS/MS analysis; assay type: ADME, organism-based; settings: in vivo; procedure, shortened: as §1
[7] = Drug uptake in MDR1A knock-out CF1 mouse plasma at 30 mg/kg, po after 2 hrs; assay type: ADME, organism-based; parameters: dose 30 mg/kg, route oral
Procedure, shortened: (§2)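 CF1 MDR1A wild-type and MDR1A(-/-) mice (n = 4 each) received a single 30 mg/kg oral dose. Plasma and brain concentrations (nM) were measured at 2 and 6 h post-dose. The brain/plasma ratio was derived for each time point.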

[8] = Drug uptake in MDR1A knock-out CF1 mouse plasma at 30 mg/kg, po after 6 hrs; assay type: ADME, organism-based; parameters: dose 30 mg/kg, route oral; procedure, shortened: as §2
[9] = Ratio of drug level in brain to plasma in MDR1A knock-out CF1 mouse at 30 mg/kg, po after 2 hrs; assay type: ADME, organism-based; parameters: dose 30 mg/kg, route oral; settings: read-out: BPR; procedure, shortened: as §2
[10] = Ratio of drug level in brain to plasma in wild type MDR1A expressing CF1 mouse at 30 mg/kg, po after 2 hrs; assay type: ADME, organism-based; parameters: dose 30 mg/kg, route oral; settings: read-out: BPR; procedure, shortened: as §2
[11] = Drug uptake in MDR1A knock-out CF1 mouse brain at 30 mg/kg, po after 2 hrs; assay type: ADME, organism-based; parameters: dose 30 mg/kg, route oral; settings: read-out: Drug uptake; procedure, shortened: as §2
[12] = Drug uptake in wild type MDR1A expressing CF1 mouse brain at 30 mg/kg, po after 2 hrs; assay type: ADME, organism-based; parameters: dose 30 mg/kg, route oral; settings: read-out: Drug uptake; procedure, shortened: as §2
[13] = Drug uptake in wild type MDR1A expressing CF1 mouse plasma at 30 mg/kg, po after 2 hrs; assay type: ADME, organism-based; parameters: dose 30 mg/kg, route oral; procedure, shortened: as §2
[14] = Ratio of drug level in brain to plasma in MDR1A knock-out CF1 mouse at 30 mg/kg, po after 6 hrs; assay type: ADME, organism-based; parameters: dose 30 mg/kg, route oral; settings: read-out: BPR; procedure, shortened: as §2
[15] = Drug uptake in MDR1A knock-out CF1 mouse brain at 30 mg/kg, po after 6 hrs; assay type: ADME, organism-based; parameters: dose 30 mg/kg, route oral; settings: read-out: Drug uptake; procedure, shortened: as §2
[16] = Drug uptake in wild type MDR1A expressing CF1 mouse plasma at 30 mg/kg, po after 6 hrs; assay type: ADME, organism-based; parameters: dose 30 mg/kg, route oral; procedure, shortened: as §2
[17] = Ratio of drug level in brain to plasma in wild type MDR1A expressing CF1 mouse at 30 mg/kg, po after 6 hrs; assay type: ADME, organism-based; parameters: dose 30 mg/kg, route oral; settings: read-out: BPR; procedure, shortened: as §2
[18] = Drug uptake in wild type MDR1A expressing CF1 mouse brain at 30 mg/kg, po after 6 hrs; assay type: ADME, organism-based; parameters: dose 30 mg/kg, route oral; settings: read-out: Drug uptake; procedure, shortened: as §2

## Cn1cc(C(NC(=O)CCN2CCC(c3ccccc3)CC2)c2ccc(Cl)cc2)cn1 (racemic)
[1]
  IC50: 25 nM

## C[C@@H](c1ccc(-c2ccccc2)cc1)[C@H](NC(=O)C(C)(C)N)C(=O)NC(c1ccc(Cl)cc1)C(F)F (mixture of isomers)
[1]
  IC50: 6.6 nM
[2]
  IC50: 458 nM

## C[C@H](NC(=O)CCN1CCC(c2ccccc2)CC1)c1ccc(Cl)cc1
[3]
  half-life: 2.3 h
[4]
  Vd: 27 L/kg
Mus musculus
  AUC/dose: < 0.01 µM·kg·h/mg
[5]
  clearance: 185 mL/min/kg
[1]
  IC50: 54 nM
[6]
  bioavailability: < 1%
[2]
  IC50: 240 nM

## CC(NC(=O)CCN1CCC(c2ccccc2)CC1)c1ccccc1-c1ccccc1 (configuration not stated)
[1]
  IC50: 5.7 nM

## C[C@H](NC(=O)[C@@H](N)[C@@H](C)c1ccc(-c2ccccc2)cc1)c1ccc(Cl)cc1
[1]
  IC50: 11 nM
[2]
  IC50: 570 nM

## C[C@H](NC(=O)CCN1CCC(c2ccccc2)CC1)c1ccc(Br)cc1
[1]
  IC50: 20 nM

## C[C@@H](c1ccc(-c2ccccc2)cc1)[C@H](NC(=O)C(C)(C)N)C(=O)NC(c1ccc(Cl)cc1)C(F)(F)F (mixture of isomers)
[3]
  half-life: 4.4 h
[4]
  Vd: 24 L/kg
Mus musculus
  AUC/dose: 0.19 µM·kg·h/mg
[5]
  clearance: 78 mL/min/kg
[6]
  bioavailability: 40%

## O=C(CCN1CCC(c2nc(-c3ccccn3)no2)CC1)NC(c1ccc(Cl)cc1)c1ccc(Cl)cc1
[3]
  half-life: 0.7 h
[4]
  Vd: 5.6 L/kg
Mus musculus
  AUC/dose: < 0.01 µM·kg·h/mg
[5]
  clearance: 105 mL/min/kg
[1]
  IC50: 10 nM
[6]
  bioavailability: 1.3%
[2]
  IC50: 305 nM

## O=C(CCN1CCC(c2nc(-c3ccccn3)no2)CC1)NC(c1ccc(Cl)cc1)C(F)F (racemic)
[2]
  IC50: 156 nM

## C[C@@H](c1ccc(-c2ccccc2)cc1)[C@H](NC(=O)C(C)(C)N)C(=O)N1CCC[C@H]1c1nc2cc(Cl)c(Cl)cc2[nH]1
[7]
  concentration at 2 h: 186 nM
[8]
  concentration at 6 h: 51 nM
[9]
  Kp at 2 h: 0.9
[10]
  Kp at 2 h: 0.01
[11]
  concentration at 2 h: 166 nM
[12]
  concentration at 2 h: 4 nM
[13]
  concentration at 2 h: 306 nM
[14]
  Kp at 6 h: 3.6
[15]
  concentration at 6 h: 185 nM
[16]
  concentration at 6 h: 91 nM
[17]
  Kp at 6 h: 0.04
[18]
  concentration at 6 h: 3 nM
[2]
  IC50: 26 nM

## C[C@H](NC(=O)[C@@H](NC(=O)C(C)(C)N)[C@@H](C)c1ccc(-c2ccccc2)cc1)c1ccc(Cl)cc1
[1]
  IC50: 2.3 nM
[2]
  IC50: 198 nM
